# Published values collected from several papers.
# Compare with care: the assays were run in different laboratories.
# Target: Mitogen-activated protein kinase kinase kinase 15 (MAP3K15, Homo sapiens, UniProt Q6ZN16)
# Sequence (Q6ZN16 1-1313, as in one of the studies): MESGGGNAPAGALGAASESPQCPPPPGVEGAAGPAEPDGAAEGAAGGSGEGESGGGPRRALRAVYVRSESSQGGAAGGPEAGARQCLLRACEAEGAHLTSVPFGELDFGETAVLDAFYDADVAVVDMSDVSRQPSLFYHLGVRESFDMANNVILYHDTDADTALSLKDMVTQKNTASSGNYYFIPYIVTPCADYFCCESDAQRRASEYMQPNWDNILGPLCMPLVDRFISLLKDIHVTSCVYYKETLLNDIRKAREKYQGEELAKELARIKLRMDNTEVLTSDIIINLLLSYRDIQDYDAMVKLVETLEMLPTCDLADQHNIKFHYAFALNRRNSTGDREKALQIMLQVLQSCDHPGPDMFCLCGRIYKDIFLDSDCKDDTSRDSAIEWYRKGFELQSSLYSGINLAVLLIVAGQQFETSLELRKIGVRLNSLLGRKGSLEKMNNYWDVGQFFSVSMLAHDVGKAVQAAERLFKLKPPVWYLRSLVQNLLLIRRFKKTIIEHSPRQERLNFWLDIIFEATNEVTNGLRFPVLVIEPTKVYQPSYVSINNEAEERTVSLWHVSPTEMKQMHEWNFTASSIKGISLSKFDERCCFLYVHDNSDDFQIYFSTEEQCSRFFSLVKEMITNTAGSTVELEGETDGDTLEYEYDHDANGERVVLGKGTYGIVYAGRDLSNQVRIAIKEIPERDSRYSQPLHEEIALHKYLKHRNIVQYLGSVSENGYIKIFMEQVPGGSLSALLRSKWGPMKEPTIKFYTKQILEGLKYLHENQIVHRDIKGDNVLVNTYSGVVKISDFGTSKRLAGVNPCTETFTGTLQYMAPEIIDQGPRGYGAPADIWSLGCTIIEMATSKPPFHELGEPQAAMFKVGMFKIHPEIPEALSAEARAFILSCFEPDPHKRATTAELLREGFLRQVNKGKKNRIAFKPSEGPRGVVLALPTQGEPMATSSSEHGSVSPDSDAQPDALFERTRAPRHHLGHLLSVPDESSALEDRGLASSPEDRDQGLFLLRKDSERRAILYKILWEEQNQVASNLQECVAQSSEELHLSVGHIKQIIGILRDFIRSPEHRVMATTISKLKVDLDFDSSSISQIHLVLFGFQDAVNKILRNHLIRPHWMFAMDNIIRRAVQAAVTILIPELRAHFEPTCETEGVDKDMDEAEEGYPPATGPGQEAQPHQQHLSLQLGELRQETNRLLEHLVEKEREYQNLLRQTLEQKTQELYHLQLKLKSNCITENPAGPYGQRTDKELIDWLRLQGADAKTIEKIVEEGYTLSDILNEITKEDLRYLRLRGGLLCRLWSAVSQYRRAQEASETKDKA
Structure (SMILES),observed,method,tested at,remaining binding [%]
CCCOc1ccc([C@@H]2[C@@H](C(=O)O)[C@H](c3ccc4c(c3)OCO4)CN2CC(=O)Nc2c(CC)cccc2CC)cc1,cell-free assay,competition with immobilised ligand,1 µM,99
CN(c1nccc(-c2cnn3ncccc23)n1)C1CC1,binding,,1 µM,100
COc1cnc(Nc2cccc(S(N)(=O)=O)c2)nc1N1CCN(c2ccccc2)C(=O)C1,binding,competition with immobilised ligand,1 µM,69
Nc1cnc(N2CCc3cc(S(=O)(=O)Nc4c(F)cc(Cl)cc4F)cc(N4CCCC4=O)c32)nc1,cell-free assay,competition with immobilised ligand,1 µM,100
COc1ncc2cc3ccccc3nc2c1C#N,cell-free assay,competition with immobilised ligand,5 µM,95
C=CC(=O)N1CCC(C(=O)NCC(=O)N2CCN(c3nc(-c4cnc(N)nc4C(F)F)nc(N4CCOCC4)n3)CC2)CC1,binding,competition with immobilised ligand,1 µM,100
CN(C)c1nccc(-c2cnn3ncccc23)n1,binding,,1 µM,91
Cn1nc(C(F)(F)F)cc1-c1cnc(N2CCc3cc(S(=O)(=O)Nc4c(F)cc(Cl)cc4F)cc(N4CCCC4=O)c32)nc1,cell-free assay,competition with immobilised ligand,1 µM,81
O=C(NCCCN1CCOCC1)c1ccc(Nc2nccc(-c3cc4ccccc4s3)n2)cc1,binding,competition with immobilised ligand,1 µM,56
O=C(Nc1c[nH]nc1C(=O)NC1CCNCC1)c1cc(F)cc(F)c1,binding,competition with immobilised ligand,1 µM,100
COc1ccc2c(c1)O[C@@H](c1ccc(OC)c(OC)c1)C[C@H]2NC(=O)C1(c2ccc3c(c2)OC(F)(F)O3)CC1,cell-free assay,competition with immobilised ligand,1 µM,88
Cc1cnn2ncc(-c3ccnc(N(C)C)n3)c2c1,binding,,1 µM,100
CC1=C(C#N)C(c2ccc3c(c2)c(NC(=O)c2ccccc2C)nn3C)C(C#N)=C(C)N1,cell-free assay,competition with immobilised ligand,1 µM,96
N[C@H]1CCN(c2nccc(-c3cnn4ncccc34)n2)C1,binding,,1 µM,83
O=C(NCCCN1CCOCC1)c1ccc(Nc2ncc(Cl)c(-c3ccc(Cl)s3)n2)cc1,binding,competition with immobilised ligand,1 µM,68
CNC(=O)[C@@H]1CC[C@@H](n2c(-c3ccc4cnccc4c3)nc3ccc(C(=O)NCc4cccc(C(N)=O)c4)cc32)C1,binding,competition with immobilised ligand,1 µM,99
CC1CCCN1c1nccc(-c2cnn3ncccc23)n1 (centres unmarked),binding,,1 µM,100
C[C@@]1(Cc2ccc(C#N)cc2)C(=O)N(c2cc(Cl)cc(Cl)c2)c2ncc(C(=O)NC3(c4nc(C5CCC5)no4)CC3)n21,cell-free assay,competition with immobilised ligand,1 µM,81
Cc1cnc(Nc2ccc(C(=O)N3CCC(N4CCCC4)CC3)cc2)nc1-c1cc2ccccc2s1,binding,competition with immobilised ligand,1 µM,38
C[C@@H]1CCN(c2nccc(-c3cnn4ncccc34)n2)C1,binding,,1 µM,100
